According to ChEMBL document CHEMBL3792374, “Discovery of a ring-opened derivative of 3-n-butylphthalide bearing NO/H2S-donating moieties as a potential anti-ischemic stroke agent” (Eur J Med Chem, 2016):
pIC50: −log10 of the molar value. Calls of active or inactive are those of the source. No cut-off for these calls is given here.

Legend:
Rattus norvegicus [1] = assay: Neuroprotective activity in Sprague-Dawley rat model of transient middle cerebral artery occlusion stroke model assessed as reduction in brain water content at 380 mg/kg administered via oral gavage for 7 days after ischemia onset measured 24 hrs after middle cerebral artery occlusion; type: functional, organism-based; conditions: in the assay text read “before ischemia onset” for “after ischemia onset”
Method in brief: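 Male SD rats were gavaged daily for 7 days, with 0.5% CMC-Na as vehicle, then underwent 2 h MCAO with reperfusion. At 24 h after reperfusion the ischemic hemisphere was weighed wet, dried at 100 °C for 24 h and reweighed. Water content was calculated as (wet − dry)/wet × 100%. Mean ± SD, n = 6, ANOVA/Tukey.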

Liver [2] = assay: Induction of hydrogen sulfide release in rat liver homogenate at 100 uM after 60 mins by microplate reader method (reference value: 1.03 to 1.21%); type: functional, tissue-based
Method in brief: (§1)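 Compound was incubated at 37 °C for 0–90 min with fresh rat liver homogenate. The reaction was stopped with 1% zinc acetate and 10% trichloroacetic acid. N,N-dimethyl-p-phenylenediamine sulfate in 7.2 M HCl and FeCl3 in 1.2 M HCl were added, and absorbance was read at 670 nm after 10 min. Values were calculated against an NaHS standard curve as cumulative % conversion to H2S, n = 6.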

[3] = Induction of nitric oxide release in potassium phosphate buffer at pH 7.4 at 0.1 mM after 15 mins by Griess assay; type: physicochemical; conditions: pH 7.4, 0.25 h, 100 µM
Method in brief: (§2)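 Compound (0.1 mM) in PBS pH 7.4 containing 2% DMSO and 5.0 mM L-cysteine was held at 37 °C for 15–300 min. Samples were taken every 15 min up to 120 min, then every 30 min. Each sample was reacted with Griess reagent for 10 min at 37 °C and absorbance read at 540 nm. Nitrite was quantified from a nitrite standard curve. Means reported; intra-group variation <10%.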

Rattus norvegicus [4] = assay: Antioxidant activity in Sprague-Dawley rat brain tissue model of transient middle cerebral artery occlusion stroke model assessed as malondialdehyde levels per mg of protein at 80 mg/kg administered via oral gavage for 7 days after ischemia onset measured 24 hrs after reperfusion (reference value: 1.46 nmol); type: functional; conditions: in the assay text read “before ischemia onset” for “after ischemia onset”
Method in brief: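 Male SD rats (280–320 g; n = 12 per group) were gavaged daily for 7 days, with 0.5% CMC-Na as vehicle. Two hours after the last dose they were anesthetized with chloral hydrate (300 mg/kg ip) and underwent 2 h MCAO followed by reperfusion. Brains were taken 24 h after reperfusion, rinsed in cold saline and stored at −70 °C. Protein was quantified, then GSH, SOD, GSH-Px and MDA were measured by kits. Mean ± SD, n = 6, ANOVA/Tukey.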

[5] = Antiplatelet activity in rabbit platelet-rich plasma assessed as inhibition of ADP-induced platelet aggregation at 0.1 mM preincubated for 5 mins followed by addition of ADP measured within 5 mins by Borns turbidimetric method; type: functional; conditions: Oryctolagus cuniculus
Method in brief: (§3)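 Rabbit carotid blood was citrated (3.8%, 9:1). PRP was obtained at 500 g for 10 min and PPP at 3000 g for 10 min. PRP was preincubated in duplicate for 5 min at 37 °C with 0.1 mM compound, plus carboxy-PTIO or BSS where indicated. ADP was then added and maximal light transmission recorded within 5 min, within 3 h of blood collection. Inhibition % was calculated versus control. Mean ± SD of three independent experiments.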

[6] = Antiplatelet activity in rabbit platelet-rich plasma assessed as inhibition of ADP-induced platelet aggregation preincubated for 5 mins followed by addition of ADP measured within 5 mins by Borns turbidimetric method; type: functional; conditions: Oryctolagus cuniculus
Method in brief: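 Platelet-rich plasma from citrated rabbit carotid blood was preincubated in duplicate at 37 °C for 5 min with compound at 0.1, 0.2, 0.4, 0.8 or 1.6 mM. ADP-induced aggregation was then recorded turbidimetrically, as maximal light transmission within 5 min. Inhibition was calculated versus vehicle control, and IC50 values were derived. Mean ± SD, n = 6, ANOVA/Tukey.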

[7] = Antiplatelet activity in rabbit platelet-rich plasma assessed as inhibition of ADP-induced platelet aggregation at 0.1 mM preincubated for 5 mins followed by addition of ADP measured within 5 mins by Borns turbidimetric method in presence of H2S scavenger BSS; type: functional; conditions: Oryctolagus cuniculus; method in brief: as §3
[8] = Antiplatelet activity in rabbit platelet-rich plasma assessed as inhibition of ADP-induced platelet aggregation at 0.1 mM preincubated for 5 mins followed by addition of ADP measured within 5 mins by Borns turbidimetric method in presence of nitric oxide scavenger carboxy-PTIO; type: functional; conditions: Oryctolagus cuniculus; method in brief: as §3
Liver [9] = assay: Induction of hydrogen sulfide release in rat liver homogenate at 100 uM after 30 mins by microplate reader method (reference value: 1.03 to 1.21%); type: functional, tissue-based; method in brief: as §1
[10] = Induction of nitric oxide release in potassium phosphate buffer at pH 7.4 at 0.1 mM after 150 mins by Griess assay; type: physicochemical; conditions: pH 7.4, 2.5 h, 100 µM; method in brief: as §2
[11] = Induction of nitric oxide release in potassium phosphate buffer at pH 7.4 at 0.1 mM after 30 mins by Griess assay; type: physicochemical; conditions: pH 7.4, 0.5 h, 100 µM; method in brief: as §2
Rattus norvegicus [12] = assay: Antioxidant activity in Sprague-Dawley rat brain tissue model of transient middle cerebral artery occlusion stroke model assessed as increase in glutathione peroxidase levels per mg of protein at 80 mg/kg […] measured 24 hrs after reperfusion by DTNB assay relative to control; type: functional
[13] = Induction of nitric oxide release in potassium phosphate buffer at pH 7.4 at 0.1 mM after 120 mins by Griess assay; type: physicochemical; conditions: pH 7.4, 2 h, 100 µM; method in brief: as §2
Liver [14] = assay: Induction of hydrogen sulfide release in rat liver homogenate at 100 uM after 90 mins by microplate reader method (reference value: 1.03 to 1.21%); type: functional, tissue-based; method in brief: as §1
[15] = Induction of nitric oxide release in potassium phosphate buffer at pH 7.4 at 0.1 mM after 75 mins by Griess assay; type: physicochemical; conditions: pH 7.4, 1.25 h, 100 µM; method in brief: as §2
Rattus norvegicus [16] = assay: Antioxidant activity in Sprague-Dawley rat brain tissue model of transient middle cerebral artery occlusion stroke model assessed as increase in superoxide dismutase levels per mg of protein at 380 mg/kg […] measured 24 hrs after reperfusion by nitroblue tetrazolium assay relative to control; type: functional
Rattus norvegicus [17] = assay: Neuroprotective activity in Sprague-Dawley rat model of transient middle cerebral artery occlusion stroke model assessed as reduction in infarct size at 380 mg/kg administered via oral gavage for 7 days […] measured 24 hrs after middle cerebral artery occlusion by TTC assay; type: functional, organism-based
Method in brief: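 Male SD rats (280–320 g), n=12/group, dosed by gavage in 0.5% CMC-Na daily for seven days; 2 h after last dose, anesthetized (chloral hydrate 300 mg/kg ip) and subjected to 2 h intraluminal MCAO then reperfusion. At 24 h post-reperfusion, brains (n=6) cut coronally at 2 mm, stained 2% TTC 30 min 37 °C, formalin-fixed; infarct area expressed as percent of whole brain; mean SD, ANOVA/Tukey.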

[18] = Induction of nitric oxide release in potassium phosphate buffer at pH 7.4 at 0.1 mM after 180 mins by Griess assay; type: physicochemical; conditions: pH 7.4, 3 h, 100 µM; method in brief: as §2
Rattus norvegicus [19] = assay: Antioxidant activity in Sprague-Dawley rat brain tissue model of transient middle cerebral artery occlusion stroke model assessed as increase in glutathione peroxidase levels per mg of protein at 380 mg/kg […] measured 24 hrs after reperfusion by DTNB assay relative to control; type: functional
[20] = Induction of nitric oxide release in potassium phosphate buffer at pH 7.4 at 0.1 mM after 240 mins by Griess assay; type: physicochemical; conditions: pH 7.4, 4 h, 100 µM; method in brief: as §2

For `CCCCC(OC(=O)CN1CCN(CCCCCOc2ccc(-c3cc(=S)ss3)cc2)CC1)c1ccccc1C(=O)Oc1ccc(/C=C/C(=O)OCCO[N+](=O)[O-])cc1OC` (racemic), the Activity (Rattus norvegicus [1]) was “Active”, the Activity (Liver [2]) was 4.25% and the Activity [3] was 3.16 µM. It also gave an Activity (Rattus norvegicus [4]) of 1.07 nmol, an inhibition at 100 µM [5] of 41% and a pIC50 [6] of 3.85. It also gave an inhibition at 100 µM [7] of 20.9%, an inhibition at 100 µM [8] of 29.1% and an Activity (Liver [9]) of 3.04%. It also gave an Activity [10] of 10.23 µM, an Activity [11] of 5.48 µM and an Activity (Rattus norvegicus [12]) of 29.57%. The Activity [13] was 10.09 µM, the Activity (Liver [14]) was 4.4% and the Activity [15] was 8.48 µM. The Activity (Rattus norvegicus [16]) was 32.02%, the Activity (Rattus norvegicus [17]) was “Active” and the Activity [18] was 10.3 µM. The Activity (Rattus norvegicus [19]) was 69.26% and the Activity [20] was 10.35 µM.
